Results pooled from the literature.
Target: Ephrin type-B receptor 6 (EPHB6, Homo sapiens, UniProt O15197)
One construct used (O15197 32-1021): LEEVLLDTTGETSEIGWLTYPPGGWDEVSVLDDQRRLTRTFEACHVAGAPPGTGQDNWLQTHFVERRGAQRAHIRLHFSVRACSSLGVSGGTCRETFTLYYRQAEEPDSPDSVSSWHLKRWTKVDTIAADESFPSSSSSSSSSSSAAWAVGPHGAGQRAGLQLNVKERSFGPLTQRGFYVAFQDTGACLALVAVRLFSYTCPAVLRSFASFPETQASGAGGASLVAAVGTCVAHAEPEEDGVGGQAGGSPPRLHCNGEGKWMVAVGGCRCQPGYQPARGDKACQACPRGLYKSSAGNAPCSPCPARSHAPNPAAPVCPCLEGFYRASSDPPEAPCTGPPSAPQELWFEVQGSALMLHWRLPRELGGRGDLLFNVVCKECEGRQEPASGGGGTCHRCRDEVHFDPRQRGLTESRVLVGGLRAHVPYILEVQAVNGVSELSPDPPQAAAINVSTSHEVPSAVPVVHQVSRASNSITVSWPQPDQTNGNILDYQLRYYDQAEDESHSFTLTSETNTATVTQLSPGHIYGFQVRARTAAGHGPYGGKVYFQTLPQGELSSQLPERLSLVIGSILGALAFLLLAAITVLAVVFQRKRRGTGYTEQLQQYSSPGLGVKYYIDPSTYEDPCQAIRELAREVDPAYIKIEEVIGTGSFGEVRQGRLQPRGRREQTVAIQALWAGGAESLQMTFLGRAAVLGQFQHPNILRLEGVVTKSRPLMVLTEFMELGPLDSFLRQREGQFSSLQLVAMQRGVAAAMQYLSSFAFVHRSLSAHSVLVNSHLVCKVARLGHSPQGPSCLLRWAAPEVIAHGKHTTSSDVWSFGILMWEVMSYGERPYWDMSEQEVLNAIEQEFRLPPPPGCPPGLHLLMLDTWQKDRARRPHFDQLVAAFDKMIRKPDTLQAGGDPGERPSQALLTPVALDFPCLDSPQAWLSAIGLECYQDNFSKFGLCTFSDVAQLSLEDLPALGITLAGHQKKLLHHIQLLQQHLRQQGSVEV

SMILES	read-out	technique	concentration	remaining binding [%]
C[C@@H](c1ccc(-n2cnc3c(N)ncnc32)cc1)N1CCc2nn(C)c(Cc3ccccc3)c2C1=O	binding	competition with immobilised ligand	0.1 µM	51
CN(c1nccc(-c2cnn3ncccc23)n1)C1CC1	binding	–	1 µM	100
FC(F)(F)Oc1cccc(-c2cnc3ccc(-c4ccncc4)nn23)c1	cell-free assay	competition with immobilised ligand	5 µM	9.3
COc1cnc(Nc2cccc(S(N)(=O)=O)c2)nc1N1CCN(c2ccccc2)C(=O)C1	binding	competition with immobilised ligand	1 µM	90
O=C(Nc1c[nH]nc1C(=O)NC1CCNCC1)c1cc(F)cc(F)c1	binding	competition with immobilised ligand	1 µM	100
CNC(=O)c1ccc(Nc2ncc(C(F)(F)F)c(NCc3nccnc3N(C)S(C)(=O)=O)n2)cc1	cell-free assay	competition with immobilised ligand	0.1 µM	100
CN(C)c1ncc(F)c(-c2cnn3ncccc23)n1	binding	–	1 µM	77
O=C(c1ccc(Nc2ncc(Cl)c(-c3cc4ccccc4s3)n2)cc1)N1CCC(N2CCCC2)CC1	binding	competition with immobilised ligand	1 µM	3.9
N[C@@H]1CCN(c2nccc(-c3cnn4ncccc34)n2)C1	binding	–	1 µM	52
COc1ncc2cc3ccccc3nc2c1C#N	cell-free assay	competition with immobilised ligand	5 µM	73
c1cncc(-c2cccc(Nc3nccc(NC4CCCCC4)n3)c2)c1	binding	competition with immobilised ligand	10 µM	1.6
O=C(Nc1cccnn1)N1CCC(=Cc2cccc(Oc3ccc(C(F)(F)F)cn3)c2)CC1	cell-free assay	competition with immobilised ligand	1 µM	100
CN(C)c1nccc(-c2cnc3ncccn23)n1	binding	–	1 µM	45
Cc1cnc(Nc2ccc(C(=O)N3CCC(N4CCCC4)CC3)cc2)nc1-c1cc2ccccc2s1	binding	competition with immobilised ligand	1 µM	3.3
Cc1c[nH]c2nccc(Oc3c(F)cc(Nc4cc(Cl)nc(N)n4)cc3F)c12	cell-free assay	competition with immobilised ligand	0.1 µM	96
C[C@@H]1CCN(c2nccc(-c3cnn4ncccc34)n2)C1	binding	–	1 µM	93
O=C(NC[C@@H]1[C@H]2CN(C(=O)OCc3cc(C(F)(F)F)cc(C(F)(F)F)c3)C[C@@H]12)c1ccc2[nH]nnc2c1	cell-free assay	competition with immobilised ligand	1 µM	100
COc1cnc(Nc2cccc(S(N)(=O)=O)c2)nc1N1CCN(c2ccccc2)CC1	binding	competition with immobilised ligand	1 µM	95
CC(=O)N1CCC(c2ccc(C(=O)NC3=NCCN3)cc2C(F)(F)F)CC1	cell-free assay	competition with immobilised ligand	1 µM	100
O=C(c1ccc(Nc2ncc(Cl)c(-c3ccc(Cl)s3)n2)cc1)N1CCC(N2CCCC2)CC1	binding	competition with immobilised ligand	1 µM	0
c1cnn2ncc(-c3ccnc(N4CCC45COC5)n3)c2c1	binding	–	1 µM	63
O=C(Nc1cccnn1)N1CC(C/C=C/c2cncc(Oc3ccc(C(F)(F)F)cn3)n2)C1	cell-free assay	competition with immobilised ligand	1 µM	87
